Measured values taken from ChEMBL document CHEMBL1132201, “Potent inhibition of Grb2 SH2 domain binding by non-phosphate-containing ligands” (J Med Chem, 1999).
Positions of bridges follow the written chain, without caps; N, C: chain ends. Non-standard residues stand in square brackets, D forms with d. Residues, ends and D or L forms follow the SMILES beside them. pY = N[C@@H](Cc1ccc(OP(=O)(O)O)cc1)C(=O)O

What was measured:
[1] = molecular target: T1, Growth factor receptor-bound protein 2 (Homo sapiens, UniProt P62993); assay: Inhibition of Growth factor receptor bound protein 2 SH2 domain binding in plasmon resonance binding assay
In short: (§1)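 Biotin-DDPSpYVNVQ (SHC phosphopeptide) immobilized on SA5 streptavidin chips at 2 nM. Equilibrium Ru was read 20 s after flow ended and compared with binding without inhibitor to derive IC50. Two experiments on separate chips.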

[2] = molecular target: T1, Growth factor receptor-bound protein 2; assay: (§2) Inhibition of Grb2 SH2 domain binding in MDA-MB-453 human breast carcinoma cell lysates
In short: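 Lysates of serum-treated MDA-MB-453 cells were made in 1% Triton X-100/PBS with 0.2 mM NaVO4 and incubated 30 min with compound. Grb2 was immunoprecipitated from 5 mg lysate with anti-Grb2 and protein A Sepharose. Proteins were resolved by 8–16% SDS-PAGE, and coprecipitated p185erbB-2 was detected by anti-phosphotyrosine Western blot. Single experiment, equal lysate amounts.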

[3] = molecular target: T1, Growth factor receptor-bound protein 2; assay: Inhibition of Grb2 SH2 domain binding by surface plasmon resonance; in short: as §1
[4] = molecular target: T1, Growth factor receptor-bound protein 2; assay: as §2; settings: in the assay text read “cells” for “cell lysates”
[5] = molecular target: T1, Growth factor receptor-bound protein 2; assay: Inhibition of Grb2 SH2 domain binding

Row | IC50 [1] | IC50 [2] | Compound | also measured
1 | 80 nM | 500 nM | CC(=O)N[C@@H](Cc1ccc(C(F)(F)P(=O)(O)O)cc1)C(=O)NC1(C(=O)N[C@@H](CC(N)=O)C(=O)NCCCc2cccc3ccccc23)CCCCC1 | 
2 |  |  | CC(=O)N[C@@H](Cc1ccc(OP(=O)(O)O)cc1)C(=O)NC1(C(=O)N[C@@H](CC(N)=O)C(=O)NCCCc2cccc3ccccc23)CCCCC1 | IC50 [3]: 70 nM
3 |  |  | CC(=O)N[C@@H](Cc1ccc(O)cc1)C(=O)NC1(C(=O)N[C@@H](CC(N)=O)C(=O)NCCCc2cccc3ccccc23)CCCCC1 | IC50 [4]: > 50000 nM
4 | 80 nM | 500 nM | CC(=O)N[C@@H](Cc1ccc(CP(=O)(O)O)cc1)C(=O)NC1(C(=O)N[C@@H](CC(N)=O)C(=O)NCCCc2cccc3ccccc23)CCCCC1 | 
5 | 6700 nM |  | CC(=O)N[C@@H](Cc1ccc(OCC(=O)O)c(C(=O)O)c1)C(=O)NC1(C(=O)N[C@@H](CC(N)=O)C(=O)NCCCc2cccc3ccccc23)CCCCC1 | 
6 |  |  | CC(=O)N[C@@H](Cc1ccc(OP(=O)(O)O)cc1)C(=O)NC1(C(=O)N[C@@H](CC(N)=O)C(=O)NCCCc2c(O)ccc3ccccc23)CCCCC1 | IC50 [5]: 11 nM
7 | > 100000 nM |  | CC(=O)N[C@@H](Cc1ccc(OCC(=O)O)c(OCC(=O)O)c1)C(=O)NC1(C(=O)N[C@@H](CC(N)=O)C(=O)NCCCc2cccc3ccccc23)CCCCC1 | 
8 | 1300 nM | 500 nM | NC(=O)C[C@H](NC(=O)C1(NC(=O)[C@H](Cc2ccc(OCC(=O)O)c(C(=O)O)c2)NC(=O)C(=O)O)CCCCC1)C(=O)NCCCc1cccc2ccccc12 | 
9 |  | 500 nM | NC(=O)C[C@H](NC(=O)C1(NC(=O)[C@H](Cc2ccc(CP(=O)(O)O)cc2)NC(=O)C(=O)O)CCCCC1)C(=O)NCCCc1cccc2ccccc12 | 
10 |  |  | CC[C@H](C)[C@@H]1NC(=O)[C@H](Cc2ccc(OP(=O)(O)O)cc2)NC(=O)[C@@H](NC(C)=O)CSSC[C@@H](C(N)=O)NC(=O)[C@H](CC(N)=O)NC1=O (Ac-C[pY]INC-NH2; disulfide 1-5) | IC50 [5]: 370 nM
11 |  |  | CC(C)[C@H](NC(=O)[C@H](CC(N)=O)NC(=O)[C@@H](NC(=O)[C@H](Cc1ccc(OP(=O)(O)O)cc1)NC(=O)[C@H](CO)NC(=O)[C@@H]1CCCN1C(=O)[C@H](CC(=O)O)NC(=O)[C@@H](N)CC(=O)O)C(C)C)C(=O)N[C@@H](CCC(N)=O)C(=O)O (H-DDPS[pY]VNVQ-OH) | IC50 [5]: 1300 nM
